Published values collected from several papers.
Compare with care: the assays were run in different laboratories.
Read-out: cell growth or viability

SMILES | cell line | technique | tested at | time | measurement | value
CCn1c(-c2nonc2N)nc2c(C#CC(C)(C)O)ncc(OC[C@H]3CCCNC3)c21 | UACC-903 | resazurin |  | 72 h | EC50 | 83 µM
COC(=O)COc1ccc(NC(=O)C2(c3cccc(C)c3)CC2)c(C)c1 | U-937 | ATP luminescence |  | 72 h | GI50 | 6.8 µM
Cc1ccc(-c2cc(-c3ccc4oc(=O)cc(C)c4c3O)nc(N)n2)cc1 | KB | MTT | 8 µg/mL | 72 h | inhibition | 0%
COC(=O)COc1cccc(NC(=O)C2(c3cccc(C)c3)CC2)c1 | U-937 | ATP luminescence |  | 72 h | GI50 | > 200 µM
COc1cc(-c2ccc(-c3ccc(C(=N)N)nc3)s2)cc(OC)c1OC | IGROV-1 | SRB |  |  | GI50 | 2.63 µM
Oc1ccc(Nc2nc(-c3ccc(Cl)cc3)cs2)cc1 | UACC-903 | MTS |  | 48 h | IC50 | 59.1 µM
COc1ccc(-c2cc(-c3ccc4oc(=O)cc(C)c4c3O)nc(N)n2)cc1 | KB | MTT | 128 µg/mL | 72 h | inhibition | 28%
COc1cc(Nc2nccc(-c3cnn4nc(OC)ccc34)n2)cc(C(F)(F)F)c1 | SNU1 | ATP luminescence |  |  | IC50 | 0.19 µM
Cc1cc(=O)oc2ccc(-c3cc(-c4cccc(Cl)c4)nc(N)n3)c(O)c12 | KB | MTT | 32 µg/mL | 72 h | inhibition | 16%
CC#CC(=O)N1CC[C@@H](n2cc(-c3ccc(Oc4c(F)cccc4F)cc3)c3c(N)n[nH]c(=O)c32)C1 | MINO | ATP luminescence |  | 72 h | GI50 | 5.18 µM
COC(=O)COc1ccc(NC(=O)C2(c3ccccc3)CC2)cc1Br | U-937 | ATP luminescence |  | 72 h | GI50 | 6.1 µM
Cc1cc(=O)oc2ccc(-c3cc(-c4cccs4)nc(N)n3)c(O)c12 | KB | MTT | 128 µg/mL | 72 h | inhibition | 17%
COC(=O)COc1cccc(NC(=O)C2(c3cccc(Br)c3)CC2)c1 | U-937 | ATP luminescence |  | 72 h | GI50 | 3.5 µM
C=CC(=O)N1CCN(c2nc(=O)n(-c3c(C)ccnc3C(C)C)c3nc(-c4c(O)cccc4F)c(F)cc23)[C@@H](C)C1 | LS-513 |  |  | 5 days | EC50 | > 10 µM
